Measured values from ChEMBL document CHEMBL1287807, “Novel TNF-α converting enzyme (TACE) inhibitors as potential treatment for inflammatory diseases” (Bioorg Med Chem Lett, 2010).

Legend:
Blood = test: Antiinflammatory activity in human whole blood assessed as inhibition of LPS-induced TNFalpha production after 3.5 hrs by ELISA; format: functional
Outline: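 Human whole blood, diluted 1:1 in serum-free RPMI with L-glutamine, Pen-Strep and HEPES, is preincubated with compound for 1 h at 37 °C. It is then stimulated with LPS. Supernatant is harvested after 3.5 h incubation, and TNF-α concentration is measured by ELISA.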

[1] = biological target: Disintegrin and metalloproteinase domain-containing protein 17 (Homo sapiens, UniProt P78536); test: Inhibition of TACE
[2] = AUC in dog at 0.5 mg/kg, iv; format: ADME, organism-based, Canis lupus familiaris; parameters: dose 0.5 mg/kg, route intravenous; details: plasma
[3] = Half life in dog at 0.5 mg/kg, iv; format: ADME, organism-based, Canis lupus familiaris; parameters: dose 0.5 mg/kg, route intravenous; details: in vivo
[4] = Clearance in monkey at 1 mg/kg, iv; format: ADME, organism-based, Macaca mulatta; parameters: dose 1 mg/kg, route intravenous; details: rhesus monkey, in vivo
[5] = Oral bioavailability in rat at 10 mg/kg; format: ADME, organism-based; details: in vivo
[6] = biological target: 72 kDa type IV collagenase (Homo sapiens, UniProt P08253); test: Inhibition of MMP2
Interstitial collagenase = biological target: T1, Interstitial collagenase (Homo sapiens, UniProt P03956); test: Inhibition of MMP1
T1 sequence (P03956 whole entry): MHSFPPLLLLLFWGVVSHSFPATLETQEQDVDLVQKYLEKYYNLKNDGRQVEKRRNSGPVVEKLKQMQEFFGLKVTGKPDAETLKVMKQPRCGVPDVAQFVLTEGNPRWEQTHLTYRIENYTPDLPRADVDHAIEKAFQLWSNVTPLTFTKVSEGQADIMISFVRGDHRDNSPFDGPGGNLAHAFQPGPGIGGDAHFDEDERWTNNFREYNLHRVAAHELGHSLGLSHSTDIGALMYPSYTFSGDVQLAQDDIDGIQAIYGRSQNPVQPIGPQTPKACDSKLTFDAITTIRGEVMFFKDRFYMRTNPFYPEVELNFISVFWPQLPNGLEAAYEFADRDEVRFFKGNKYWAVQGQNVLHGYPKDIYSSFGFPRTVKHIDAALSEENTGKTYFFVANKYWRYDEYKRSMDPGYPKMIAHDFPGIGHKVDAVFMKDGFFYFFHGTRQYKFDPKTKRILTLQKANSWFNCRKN

[7] = AUC in monkey at 1 mg/kg, iv; format: ADME, organism-based, Macaca mulatta; parameters: dose 1 mg/kg, route intravenous; details: rhesus monkey, plasma
Outline: (§1)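 Compound dosed as its Na+ salt, intravenously or orally, at the dose given in each line. AUC is reported in uM.h.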

[8] = Half life in rat at 3 mg/kg, iv; format: ADME, organism-based; parameters: dose 3 mg/kg, route intravenous; details: in vivo
[9] = Tmax in rat at 10 mg/kg, po; format: ADME, organism-based; parameters: dose 10 mg/kg, route oral; details: in vivo
[10] = biological target: Matrix metalloproteinase-9 (Homo sapiens, UniProt P14780); test: Inhibition of MMP9
[11] = Clearance in rat at 3 mg/kg, iv; format: ADME, organism-based; parameters: dose 3 mg/kg, route intravenous; details: in vivo
[12] = Oral bioavailability in monkey at 3 mg/kg; format: ADME, organism-based, Macaca mulatta; details: rhesus monkey, in vivo
[13] = Tmax in monkey at 3 mg/kg, po; format: ADME, organism-based, Macaca mulatta; parameters: dose 3 mg/kg, route oral; details: rhesus monkey, in vivo
[14] = AUC in rat at 3 mg/kg, iv; format: ADME, organism-based; parameters: dose 3 mg/kg, route intravenous; details: plasma; outline: as §1
[15] = Clearance in dog at 0.5 mg/kg, iv; format: ADME, organism-based, Canis lupus familiaris; parameters: dose 0.5 mg/kg, route intravenous; details: in vivo
[16] = Half life in monkey at 1 mg/kg, iv; format: ADME, organism-based, Macaca mulatta; parameters: dose 1 mg/kg, route intravenous; details: rhesus monkey, in vivo
[17] = AUC in rat at 10 mg/kg, po; format: ADME, organism-based; parameters: dose 10 mg/kg, route oral; details: plasma; outline: as §1
Stromelysin-1 = Stromelysin-1 (Homo sapiens, UniProt P08254); test: Inhibition of MMP3
[18] = AUC in monkey at 3 mg/kg, po; format: ADME, organism-based, Macaca mulatta; parameters: dose 3 mg/kg, route oral; details: rhesus monkey, plasma; outline: as §1
[19] = Tmax in dog at 5 mg/kg, po; format: ADME, organism-based, Canis lupus familiaris; parameters: dose 5 mg/kg, route oral; details: in vivo
Matrilysin = biological target: T2, Matrilysin (Homo sapiens, UniProt P09237); test: Inhibition of MMP7
T2 sequence (P09237 whole entry): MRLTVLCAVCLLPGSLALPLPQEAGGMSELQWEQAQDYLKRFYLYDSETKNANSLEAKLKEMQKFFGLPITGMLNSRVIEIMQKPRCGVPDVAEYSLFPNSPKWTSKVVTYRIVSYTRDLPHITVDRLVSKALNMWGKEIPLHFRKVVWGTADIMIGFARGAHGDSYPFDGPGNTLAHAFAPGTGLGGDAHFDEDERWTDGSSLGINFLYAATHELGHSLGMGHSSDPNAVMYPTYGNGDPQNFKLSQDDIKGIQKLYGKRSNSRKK

[20] = AUC in dog at 5 mg/kg, po; format: ADME, organism-based, Canis lupus familiaris; parameters: dose 5 mg/kg, route oral; details: plasma
Collagenase 3 = Collagenase 3 (Homo sapiens, UniProt P45452); test: Inhibition of MMP13
[21] = biological target: T3, Disintegrin and metalloproteinase domain-containing protein 10 (Homo sapiens, UniProt O14672); test: Inhibition of ADAM10
T3 sequence (O14672 whole entry): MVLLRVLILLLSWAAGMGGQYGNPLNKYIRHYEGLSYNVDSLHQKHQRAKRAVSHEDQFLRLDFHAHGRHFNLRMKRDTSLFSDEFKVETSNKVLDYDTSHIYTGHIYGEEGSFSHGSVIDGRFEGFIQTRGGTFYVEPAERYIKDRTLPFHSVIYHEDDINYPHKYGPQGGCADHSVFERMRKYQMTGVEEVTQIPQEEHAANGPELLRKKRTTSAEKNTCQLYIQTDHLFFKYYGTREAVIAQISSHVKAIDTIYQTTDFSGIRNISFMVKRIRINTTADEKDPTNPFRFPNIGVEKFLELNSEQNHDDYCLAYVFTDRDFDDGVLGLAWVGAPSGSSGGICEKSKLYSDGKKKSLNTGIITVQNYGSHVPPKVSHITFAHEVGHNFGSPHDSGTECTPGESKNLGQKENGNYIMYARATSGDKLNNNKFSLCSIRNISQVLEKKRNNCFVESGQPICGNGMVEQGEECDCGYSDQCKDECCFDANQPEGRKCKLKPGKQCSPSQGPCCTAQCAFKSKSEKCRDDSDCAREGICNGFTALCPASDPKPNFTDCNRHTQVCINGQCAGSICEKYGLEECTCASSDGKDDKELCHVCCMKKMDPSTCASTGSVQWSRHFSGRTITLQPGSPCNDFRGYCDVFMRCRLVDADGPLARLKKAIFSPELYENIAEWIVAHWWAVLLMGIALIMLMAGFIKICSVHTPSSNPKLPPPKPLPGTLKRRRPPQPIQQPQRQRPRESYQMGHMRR

[22] = Oral bioavailability in dog at 5 mg/kg; format: ADME, organism-based, Canis lupus familiaris; details: in vivo

Sequence of Disintegrin and metalloproteinase domain-containing protein 17 (P78536 whole entry, the tested form may be a part): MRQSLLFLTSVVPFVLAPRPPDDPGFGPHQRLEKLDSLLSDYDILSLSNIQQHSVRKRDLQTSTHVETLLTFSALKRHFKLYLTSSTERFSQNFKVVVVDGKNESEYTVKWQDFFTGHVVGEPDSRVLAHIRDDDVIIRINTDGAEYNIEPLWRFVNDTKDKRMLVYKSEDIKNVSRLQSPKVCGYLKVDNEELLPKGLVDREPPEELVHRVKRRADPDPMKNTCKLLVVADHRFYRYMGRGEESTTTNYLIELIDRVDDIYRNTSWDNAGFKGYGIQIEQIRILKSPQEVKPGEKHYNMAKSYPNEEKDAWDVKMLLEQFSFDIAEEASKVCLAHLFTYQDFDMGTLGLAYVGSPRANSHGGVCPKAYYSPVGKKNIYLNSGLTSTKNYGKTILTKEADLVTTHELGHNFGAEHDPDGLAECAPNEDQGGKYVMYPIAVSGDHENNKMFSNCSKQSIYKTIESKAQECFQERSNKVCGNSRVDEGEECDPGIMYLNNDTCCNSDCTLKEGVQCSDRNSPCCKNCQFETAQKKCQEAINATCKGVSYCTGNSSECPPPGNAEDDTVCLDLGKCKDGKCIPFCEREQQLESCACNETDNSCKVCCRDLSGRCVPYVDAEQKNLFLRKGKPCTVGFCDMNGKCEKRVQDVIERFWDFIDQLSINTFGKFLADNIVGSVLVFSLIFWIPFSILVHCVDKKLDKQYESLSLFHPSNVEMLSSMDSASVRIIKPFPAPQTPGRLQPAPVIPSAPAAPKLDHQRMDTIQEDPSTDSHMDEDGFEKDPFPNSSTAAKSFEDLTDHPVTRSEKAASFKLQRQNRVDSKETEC
Sequence of Stromelysin-1 (P08254 whole entry): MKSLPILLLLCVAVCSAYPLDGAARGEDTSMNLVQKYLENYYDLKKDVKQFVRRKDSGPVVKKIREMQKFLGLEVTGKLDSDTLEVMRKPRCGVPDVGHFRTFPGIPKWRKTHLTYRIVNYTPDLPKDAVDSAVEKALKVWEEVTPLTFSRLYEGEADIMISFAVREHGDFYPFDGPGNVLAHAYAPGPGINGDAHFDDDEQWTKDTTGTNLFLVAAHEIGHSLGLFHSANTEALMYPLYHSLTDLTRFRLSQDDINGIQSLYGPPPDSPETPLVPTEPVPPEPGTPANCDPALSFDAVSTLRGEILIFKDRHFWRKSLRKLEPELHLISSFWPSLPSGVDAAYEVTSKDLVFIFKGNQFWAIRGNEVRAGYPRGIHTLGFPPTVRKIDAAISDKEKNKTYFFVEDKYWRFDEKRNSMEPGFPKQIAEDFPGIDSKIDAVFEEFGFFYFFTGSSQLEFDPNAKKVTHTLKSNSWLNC
Sequence of Matrix metalloproteinase-9 (P14780 whole entry): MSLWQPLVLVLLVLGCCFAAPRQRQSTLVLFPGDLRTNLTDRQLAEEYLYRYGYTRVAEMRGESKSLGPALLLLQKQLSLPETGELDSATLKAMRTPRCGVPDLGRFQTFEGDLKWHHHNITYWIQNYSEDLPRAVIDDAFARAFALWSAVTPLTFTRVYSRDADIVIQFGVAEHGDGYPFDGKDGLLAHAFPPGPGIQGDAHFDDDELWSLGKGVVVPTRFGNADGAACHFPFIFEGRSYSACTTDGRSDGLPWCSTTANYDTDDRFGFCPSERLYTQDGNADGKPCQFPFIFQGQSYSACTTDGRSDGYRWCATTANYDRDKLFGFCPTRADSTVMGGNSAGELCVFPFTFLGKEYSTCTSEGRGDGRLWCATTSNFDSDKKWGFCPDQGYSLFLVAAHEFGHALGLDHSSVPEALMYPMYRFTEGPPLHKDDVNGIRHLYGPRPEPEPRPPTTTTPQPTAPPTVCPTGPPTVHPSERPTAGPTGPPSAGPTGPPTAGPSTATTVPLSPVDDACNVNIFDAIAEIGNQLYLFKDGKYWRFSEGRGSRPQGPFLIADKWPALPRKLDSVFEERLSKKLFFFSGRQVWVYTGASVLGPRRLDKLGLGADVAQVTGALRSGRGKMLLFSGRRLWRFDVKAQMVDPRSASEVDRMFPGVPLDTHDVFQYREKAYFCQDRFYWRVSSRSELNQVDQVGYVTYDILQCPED
Sequence of 72 kDa type IV collagenase (P08253 whole entry): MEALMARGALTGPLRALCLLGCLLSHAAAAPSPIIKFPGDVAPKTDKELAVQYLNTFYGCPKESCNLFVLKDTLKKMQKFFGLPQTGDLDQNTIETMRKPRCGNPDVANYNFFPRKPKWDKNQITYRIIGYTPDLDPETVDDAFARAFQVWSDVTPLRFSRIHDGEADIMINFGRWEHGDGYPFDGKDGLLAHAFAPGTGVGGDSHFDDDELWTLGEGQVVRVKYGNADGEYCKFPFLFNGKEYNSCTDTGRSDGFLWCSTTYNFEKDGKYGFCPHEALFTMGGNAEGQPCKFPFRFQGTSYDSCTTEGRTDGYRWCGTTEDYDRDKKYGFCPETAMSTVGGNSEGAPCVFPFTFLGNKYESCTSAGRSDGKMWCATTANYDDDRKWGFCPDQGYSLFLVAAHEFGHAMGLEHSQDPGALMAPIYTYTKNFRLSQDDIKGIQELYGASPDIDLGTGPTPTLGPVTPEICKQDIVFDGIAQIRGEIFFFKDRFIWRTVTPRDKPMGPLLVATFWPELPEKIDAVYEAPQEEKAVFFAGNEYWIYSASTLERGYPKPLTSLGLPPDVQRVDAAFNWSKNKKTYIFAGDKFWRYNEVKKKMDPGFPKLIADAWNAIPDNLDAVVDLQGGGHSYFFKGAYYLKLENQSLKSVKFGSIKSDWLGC

COc1ccc2c(c1)C(=O)N(C[C@@]1(C#Cc3ccc4[nH]c(=O)[nH]c4c3)NC(=O)NC1=O)C2
Activity (Blood): 240 nM
Ki [1]: 0.53 nM

COc1ccc2c(c1)C(=O)N(C[C@@]1(C#Cc3ccc(C(=O)NC4CC4)cc3)NC(=O)NC1=O)C2
Activity (Blood): 487 nM
Ki [1]: 2.55 nM

CCN1CCN(c2ccc(O)c(-c3ccc(C#C[C@]4(CN5Cc6ccc(OC)cc6C5=O)NC(=O)NC4=O)cc3F)n2)CC1
Activity (Blood): 40 nM
Ki [1]: 0.1 nM

COc1ccc2c(c1)C(=O)N(C[C@@]1(C#Cc3cccnc3)NC(=O)NC1=O)C2
AUC [2]: 1.3 µM·h
half-life [3]: 0.9 h
clearance [4]: 217 mL/min/kg
bioavailability [5]: 15%
IC50 [6]: 431 nM
Activity (Blood): 220 nM
IC50 (Interstitial collagenase): 5200 nM
AUC [7]: 3.8 µM·h
half-life [8]: 2.2 h
Tmax [9]: 2.2 h
IC50 [10]: 1010 nM
clearance [11]: 317 mL/min/kg
bioavailability [12]: 23%
Tmax [13]: 1.2 h
AUC [14]: 7.3 µM·h
clearance [15]: 317 mL/min/kg
half-life [16]: 2.4 h
AUC [17]: 4 µM·h
IC50 (Stromelysin-1): 5800 nM
AUC [18]: 2.6 µM·h
Tmax [19]: 6 min
IC50 (Matrilysin): > 40000 nM
AUC [20]: 1.1 µM·h
IC50 (Collagenase 3): 2920 nM
IC50 [21]: 22 nM
Ki [1]: 0.62 nM
bioavailability [22]: 9%

COc1ccc2c(c1)C(=O)N(C[C@@]1(C#Cc3ccc(F)cc3)NC(=O)NC1=O)C2
Activity (Blood): 1675 nM
Ki [1]: 0.26 nM

COc1ccc2c(c1)C(=O)N(C[C@@]1(C#Cc3ccc(/C=N/O)cc3)NC(=O)NC1=O)C2
Activity (Blood): 167 nM
Ki [1]: 0.16 nM

COc1ccc2c(c1)C(=O)N(C[C@@]1(C#Cc3ccc(CC4CCN(C)CC4)nc3)NC(=O)NC1=O)C2
Activity (Blood): 195 nM
Ki [1]: 0.47 nM

COc1ccc(C#C[C@]2(CN3Cc4ccc(OC)cc4C3=O)NC(=O)NC2=O)cc1
Activity (Blood): 1332 nM
Ki [1]: 0.41 nM

COc1ccc2c(c1)C(=O)N(C[C@@]1(C#Cc3ccc4cnn(C)c4c3)NC(=O)NC1=O)C2
Activity (Blood): 10400 nM
Ki [1]: 0.52 nM

CCN1CCN(/C(=N\O)c2ccc(C#C[C@]3(CN4Cc5ccc(OC)cc5C4=O)NC(=O)NC3=O)cn2)CC1
Activity (Blood): 87 nM
Ki [1]: 0.18 nM

COc1ccc2c(c1)C(=O)N(C[C@@]1(C#Cc3cccc(C)c3)NC(=O)NC1=O)C2
Activity (Blood): 5148 nM
Ki [1]: 0.72 nM

COc1ccc2c(c1)C(=O)N(C[C@@]1(C#Cc3ccc4cc[nH]c4c3)NC(=O)NC1=O)C2
Activity (Blood): 2965 nM
Ki [1]: 0.19 nM

COc1ccc2c(c1)C(=O)N(C[C@@]1(C#Cc3cccc(C#N)c3)NC(=O)NC1=O)C2
Activity (Blood): 273 nM
Ki [1]: 0.06 nM

CCN1CCN(Cc2ccc(C#C[C@]3(CN4Cc5ccc(OC)cc5C4=O)NC(=O)NC3=O)cc2)CC1
Activity (Blood): 239 nM
Ki [1]: 0.29 nM

COc1ccc2c(c1)C(=O)N(C[C@@]1(C#Cc3ccc4[nH]cnc4c3)NC(=O)NC1=O)C2
Activity (Blood): 211 nM
Ki [1]: 0.6 nM

COc1ccc2c(c1)C(=O)N(C[C@@]1(C#Cc3ccccc3F)NC(=O)NC1=O)C2
Activity (Blood): 617 nM
Ki [1]: 0.13 nM

COc1ccc2c(c1)C(=O)N(C[C@@]1(C#Cc3ccc(C(C)=O)cc3)NC(=O)NC1=O)C2
Activity (Blood): 352 nM
Ki [1]: 0.5 nM

COc1ccc2c(c1)C(=O)N(C[C@@]1(C#Cc3cccc(C(N)=O)c3)NC(=O)NC1=O)C2
Ki [1]: 0.85 nM

COc1ccc2c(c1)C(=O)N(C[C@@]1(C#Cc3ccc4[nH]ccc4c3)NC(=O)NC1=O)C2
Activity (Blood): 751 nM
Ki [1]: 0.17 nM

COc1ccc2c(c1)C(=O)N(C[C@@]1(C#Cc3cnc4[nH]cnc4c3)NC(=O)NC1=O)C2
Activity (Blood): 193 nM
Ki [1]: 0.92 nM

CCN1CCN(/C(=N\O)c2ccc(C#C[C@]3(CN4Cc5ccc(OC)cc5C4=O)NC(=O)NC3=O)cc2)CC1
Activity (Blood): 20 nM
Ki [1]: 0.16 nM

COc1ccc2c(c1)C(=O)N(C[C@@]1(C#Cc3ccc(C(N)=O)cc3)NC(=O)NC1=O)C2
Activity (Blood): 165 nM
Ki [1]: 0.56 nM

COc1ccc2c(c1)C(=O)N(C[C@@]1(C#Cc3cccc(C(C)C)c3)NC(=O)NC1=O)C2
Activity (Blood): 19000 nM
Ki [1]: 0.5 nM

COc1ccc2c(c1)C(=O)N(C[C@@]1(C#Cc3ccc([C@H](C)N)cc3)NC(=O)NC1=O)C2
Activity (Blood): 621 nM
Ki [1]: 2.35 nM

COc1ccc2c(c1)C(=O)N(C[C@@]1(C#Cc3ccccc3C(N)=O)NC(=O)NC1=O)C2
Activity (Blood): 5311 nM
Ki [1]: 2.78 nM

COc1ccc2c(c1)C(=O)N(C[C@@]1(C#Cc3ccccc3C)NC(=O)NC1=O)C2
Activity (Blood): 3142 nM
Ki [1]: 2 nM

COc1ccc2c(c1)C(=O)N(C[C@@]1(C#Cc3cccc(F)c3)NC(=O)NC1=O)C2
Activity (Blood): 873 nM
Ki [1]: 0.2 nM

COc1ccc2c(c1)C(=O)N(C[C@@]1(C#Cc3ccc(/C(=N/O)N4CCN(C)CC4)cc3)NC(=O)NC1=O)C2
Activity (Blood): 33 nM
Ki [1]: 0.22 nM

COc1ccc2c(c1)C(=O)N(C[C@@]1(C#Cc3ccccc3)NC(=O)NC1=O)C2
Activity (Blood): 784 nM
Ki [1]: 0.14 nM

COc1ccc2c(c1)C(=O)N(C[C@@]1(C#Cc3ccc(-c4ncccc4O)cc3)NC(=O)NC1=O)C2
Activity (Blood): 117 nM
Ki [1]: 0.07 nM
